{"data": "Measured values pooled from the literature", "cell line": "MCF7", "read-out": "cell growth or viability", "note": "Protocols differ between the studies behind these lines."}
{"Compound": "C[C@@H]1CC[C@@H]([C@](C)(O)CNCc2ccccc2F)[C@H](OCc2ccccc2)C1", "method": "MTT", "tested at": "30 µM", "time": "72 h", "measurement": "inhibition", "value": "89.6%"}
{"Compound": "CC(=NNC(N)=S)c1ccc(Nc2nnc(-c3ccc(Cl)cc3)c3ccccc23)cc1", "method": "MTT", "tested at": "0.156 µM", "measurement": "cell death", "value": "49.5%"}
{"Compound": "COc1cccc2c1C(=O)c1c(O)c3c(c(O)c1C2=O)C[C@@](O)(C(=O)CO)C[C@@H]3O[C@H]1C[C@H](N)[C@H](O)[C@H](C)O1", "method": "MTT", "tested at": "100 µM", "time": "48 h", "measurement": "inhibition", "value": "96.8%"}
{"Compound": "C[C@@H]1CC[C@@H]([C@](O)(CNCc2ccccc2)COCc2ccccc2)[C@H](OCc2ccccc2)C1", "method": "MTT", "tested at": "30 µM", "time": "72 h", "measurement": "inhibition", "value": "83.2%"}
{"Compound": "O=C(Nc1ccc(Oc2nnc(-c3ccc(Cl)cc3)c3ccccc23)cc1)c1ccccc1", "method": "MTT", "tested at": "0.625 µM", "time": "24 h", "measurement": "viability", "value": "3.76%"}
{"Compound": "COc1cccc(CNC[C@@](C)(O)[C@@H]2CC[C@@H](C)C[C@H]2OCc2ccccc2)c1", "method": "MTT", "tested at": "30 µM", "time": "72 h", "measurement": "inhibition", "value": "95.9%"}
{"Compound": "O=C(Nc1ccccc1)Nc1ccc(Oc2nnc(-c3ccc(Cl)cc3)c3ccccc23)cc1", "method": "MTT", "tested at": "1.25 µM", "time": "24 h", "measurement": "viability", "value": "3.85%"}
{"Compound": "CCN1CCN(Cc2ccc(Nc3ncc(F)c(-c4cc(F)c5nc(C)n(C(C)C)c5c4)n3)nc2)CC1", "time": "5 days", "measurement": "EC50", "value": "0.009 µM"}
{"Compound": "CC(=NNC(=O)c1ccccc1)c1ccc(Nc2nnc(-c3ccc(Cl)cc3)c3ccccc23)cc1", "method": "MTT", "tested at": "0.625 µM", "measurement": "cell death", "value": "1.42%"}
{"Compound": "COc1ccc(COC[C@@](O)(CNCc2ccc(F)cc2)[C@@H]2CC[C@@H](C)C[C@H]2OCc2ccc(OC)cc2)cc1", "method": "MTT", "tested at": "10 µM", "time": "72 h", "measurement": "inhibition", "value": "94.5%"}
{"Compound": "CC(=O)c1nn(-c2ccc(C)cc2)/c(=N/N=C(\\C)c2ccc(NC(=O)c3ccccc3)cc2)s1", "method": "MTT", "tested at": "0.312 µM", "measurement": "viability", "value": "4.36%"}
{"Compound": "CC(=NNC(=O)c1ccccc1Br)c1ccc(Nc2nnc(-c3ccc(Cl)cc3)c3ccccc23)cc1", "method": "MTT", "tested at": "0.625 µM", "time": "24 h", "measurement": "viability", "value": "75.9%"}
{"Compound": "CCOC(=O)c1nn(-c2cccc(Cl)c2)/c(=N/N=C(\\C)c2ccc(NC(=O)c3ccc(Cl)cc3)cc2)s1", "method": "MTT", "tested at": "0.625 µM", "measurement": "viability", "value": "3.92%"}
{"Compound": "CC(=O)Nc1ccc(Oc2nnc(-c3ccc(Cl)cc3)c3ccccc23)cc1", "method": "MTT", "tested at": "0.625 µM", "time": "24 h", "measurement": "viability", "value": "4.91%"}
{"Compound": "CCOC(=O)c1nn(-c2cccc(Cl)c2)/c(=N/N=C(\\C)c2ccc(NC(=O)c3ccccc3)cc2)s1", "method": "MTT", "tested at": "0.312 µM", "measurement": "viability", "value": "6.34%"}
{"Compound": "C[C@@H]1CC[C@@H]([C@](C)(O)CNCc2cccc3ccccc23)[C@H](OCc2ccccc2)C1", "method": "MTT", "tested at": "30 µM", "time": "72 h", "measurement": "inhibition", "value": "92.2%"}
{"Compound": "CC(=O)Nc1ccc(/C(C)=N/N=c2\\sc(C(C)=O)nn2-c2ccc(C)cc2)cc1", "method": "MTT", "tested at": "10 µM", "measurement": "viability", "value": "5.39%"}
{"Compound": "C=C(C)[C@@H]1CC[C@@H](C)C[C@H]1OCc1ccccc1", "method": "MTT", "tested at": "30 µM", "time": "72 h", "measurement": "inhibition", "value": "31.6%"}
{"Compound": "CC(=O)c1nn(-c2ccccc2Cl)/c(=N/N=C(\\C)c2ccc(NC(=O)c3ccccc3)cc2)s1", "method": "MTT", "tested at": "0.312 µM", "measurement": "viability", "value": "7.5%"}
{"Compound": "COc1ccc(-c2cc(-c3ccc(Cl)cc3)c3c(=O)n(C)c(=O)n(C)c3n2)cc1", "method": "MTT", "time": "48 h", "measurement": "IC50", "value": "14.4 µM"}
